Test results reported in paper PMC5435566 (Nature chemical biology, 2017).

Key:
human LMPTP-A = biological target: T1, human LMPTP-A (Homo sapiens, UniProt P24666); assay: Isothermal titration calorimetry; type: binding
T1 sequence (P24666 1-158): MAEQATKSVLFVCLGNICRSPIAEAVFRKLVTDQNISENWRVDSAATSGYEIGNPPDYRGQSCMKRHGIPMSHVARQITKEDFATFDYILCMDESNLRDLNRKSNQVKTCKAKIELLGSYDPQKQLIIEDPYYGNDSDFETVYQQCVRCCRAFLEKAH
How it was run: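 ITC was run at 23°C: 2 μl injections of 0.5 mM test compound into 50 μM human LMPTP-A, with or without 200 μM sodium orthovanadate to form the cysteine adduct. Tris runs used 10 mM Tris pH 7.5, 75 mM NaCl, 0.5 mM β-mercaptoethanol, 5% DMSO; parallel runs used phosphate buffer. Kd, ΔH and −TΔS were derived from the titrations.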

[1] = tested on: human LMPTP-A mutants (Y49, Y131, Y132); assay: Inhibition of LMPTP-A mutants, OMFP substrate; type: biochemical; conditions: 0.4 mM OMFP, versus wild-type LMPTP-A
How it was run: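 Wild-type and mutant human LMPTP-A were assayed with 0.4 mM OMFP in 50 mM Bis-Tris pH 6.0, 1 mM DTT, 0.01% Triton X-100 at 37°C across test-compound concentrations. OMFP hydrolysis was monitored continuously by fluorescence (ex 485/em 525 nm) and reported as % activity, from 3 independent experiments.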

Solubility = type: physicochemical
[2] = tested on: insulin receptor (IR) tyrosine phosphorylation in HepG2 hepatocytes; assay: IR phosphorylation in HepG2 cells; type: cell-based, human; conditions: 10 μM compound overnight, 10 nM insulin 5 min
How it was run: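 HepG2 cells were grown in MEM with 10% FBS and pen/strep and confirmed mycoplasma-free. Cells were treated overnight with 10 μM test compound or DMSO in 0.1% FBS medium, then stimulated with 10 nM bovine insulin for 5 min at 37°C. Read-outs were anti-IRβ immunoprecipitation with pY1162/Y1163 Western blot (2 experiments) and pIRβ Y1150/Y1151 sandwich ELISA (5 experiments).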

SMILES	Kd (human LMPTP-A; Tris buffer, no vanadate) [µM]	Kd (human LMPTP-A; phosphate buffer) [µM]	−TΔS (human LMPTP-A; Tris buffer, no vanadate) [kcal/mol]	−TΔS (human LMPTP-A; phosphate buffer) [kcal/mol]	inhibition of LMPTP-A mutated at Y49 and Y132 [1]	inhibition of LMPTP-A mutated at Y131 alone or in combination with Y49 and Y132 [1]	solubility (Solubility)	HepG2 IR phosphorylation after insulin stimulation [2]
N#Cc1ccccc1-c1cc(NCCCN2CCCCC2)c2ccccc2n1 [Compd. 18]	8 ± 2	10 ± 2	-6.4 ± 0.3	-5.6 ± 0.3	substantially reduced	completely abolished	highly soluble	
c1ccc(-c2cc(SCCCN3CCCCC3)c3ccccc3n2)cc1 [Compd. 28]								had no effect
